Experimental data published in ChEMBL document CHEMBL3112391, “Ethoxysanguinarine Induces Inhibitory Effects and Downregulates CIP2A in Lung Cancer Cells” (ACS Med Chem Lett, 2014).
Active and inactive are the calls of the source. No cut-off for these calls is given here.

Columns and labels:
[1] = tested on: A549; assay: Downregulation of CIP2A mRNA expression in human A549 cells after 24 hrs by RT-PCR analysis; format: functional, cell-based
Procedure, shortened: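 Cells exposed to ESG for 24 h. CIP2A transcript level was measured by real-time quantitative RT-PCR.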

[2] = tested on: A549; assay: Downregulation of CIP2A protein expression in human A549 cells after 24 hrs by Western blot analysis; format: functional, cell-based
Procedure, shortened: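 A549 cells were incubated with ESG at a series of concentrations, including 3.5 and 10 μM, for 24 h. Cell lysates were immunoblotted for CIP2A.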

[3] = tested on: NCI-H1975; assay: Downregulation of CIP2A protein expression in human NCI-H1975 cells after 24 hrs by Western blot analysis; format: functional, cell-based
Procedure, shortened: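 H1975 cells were incubated with ESG at a series of concentrations, including 1 and 2 μM, for 24 h. Cell lysates were Western blotted with anti-CIP2A antibody.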

[4] = tested on: A549; assay: Cytotoxicity against human A549 cells assessed as growth inhibition after 48 hrs by MTT assay; format: functional, cell-based; conditions: A549, 48 h
Procedure, shortened: (§1)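 Lung cancer cell lines (adenocarcinoma, squamous and large cell lines) exposed to 0.5−10 μM for 48 h; viability read by MTT; IC50 taken from the dose–response.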

[5] = tested on: NCI-H1975; assay: Cytotoxicity against human NCI-H1975 cells assessed as growth inhibition after 48 hrs by MTT assay; format: functional, cell-based; conditions: NCI-H1975, 48 h; procedure, shortened: as §1
[6] = biological target: Protein CIP2A (Homo sapiens) (UniProt Q8TCG1); assay: Inhibition of CIP2A in human A549 cells assessed as potentiation of cisplatin-induced PARP cleavage at 3.5 uM after 24 hrs by Western blot analysis; format: cell-based
Procedure, shortened: (§2)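 Cells cultured 24 h with test agent and/or cisplatin; lysates immunoblotted for PARP cleavage.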

[7] = biological target: Protein CIP2A (Homo sapiens) (UniProt Q8TCG1); assay: Inhibition of CIP2A in human NCI-H1975 cells assessed as potentiation of cisplatin-induced PARP cleavage at 1 uM after 24 hrs by Western blot analysis; format: cell-based; procedure, shortened: as §2
[8] = biological target: Protein CIP2A (Homo sapiens) (UniProt Q8TCG1); assay: Inhibition of CIP2A in human A549 cells assessed as potentiation of cisplatin-induced cell growth inhibition at 3.5 uM after 24 hrs by MTT assay; format: cell-based
Procedure, shortened: (§3)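 Cells treated 24 h with test agent, cisplatin or both (H1975: 1 μM with 10 μM cisplatin; A549: 3.5 μM with 20 μM cisplatin); viability by MTT.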

[9] = biological target: Protein CIP2A (Homo sapiens) (UniProt Q8TCG1); assay: Inhibition of CIP2A in human NCI-H1975 cells assessed as potentiation of cisplatin-induced cell growth inhibition at 1 uM after 24 hrs by MTT assay; format: cell-based; procedure, shortened: as §3
[10] = tested on: A549; assay: Cytotoxicity against human A549 cells assessed as growth inhibition at 5 uM after 24 hrs by MTT assay in presence of pan-caspase inhibitor z-VAD.fmk; format: functional, cell-based
Procedure, shortened: (§4)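 Cells pretreated 1 h with z-VAD-fmk (20 μM), then exposed for 24 h (H1975 at 1.5 μM, A549 at 5 μM); viability by MTT.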

[11] = tested on: NCI-H1975; assay: Cytotoxicity against human NCI-H1975 cells assessed as growth inhibition at 1.5 uM after 24 hrs by MTT assay in presence of pan-caspase inhibitor z-VAD.fmk; format: functional, cell-based; procedure, shortened: as §4
[12] = tested on: A549; assay: Induction of apoptosis in human A549 cells assessed as PARP cleavage at 5 uM after 24 hrs by Western blot analysis in presence of pan-caspase inhibitor z-VAD.fmk; format: functional, cell-based
Procedure, shortened: (§5)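 Cells pretreated 1 h with z-VAD-fmk (20 μM), then exposed for 24 h (H1975 at 1.5 μM, A549 at 5 μM); lysates immunoblotted for PARP and its cleavage fragment.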

[13] = tested on: NCI-H1975; assay: Induction of apoptosis in human NCI-H1975 cells assessed as PARP cleavage at 1.5 uM after 24 hrs by Western blot analysis in presence of pan-caspase inhibitor z-VAD.fmk; format: functional, cell-based; procedure, shortened: as §5
[14] = tested on: A549; assay: Induction of apoptosis in human A549 cells assessed as decrease in pro-caspase-9 protein expression at 1 to 10 uM after 24 hrs by Western blot analysis; format: functional, cell-based
Procedure, shortened: (§6)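 H1975 or A549 cells treated 24 h at various concentrations; lysates immunoblotted for apoptosis markers (PARP, caspases).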

[15] = tested on: A549; assay: Induction of apoptosis in human A549 cells assessed as decrease in pro-caspase-8 protein expression at 1 to 10 uM after 24 hrs by Western blot analysis; format: functional, cell-based; procedure, shortened: as §6
[16] = tested on: A549; assay: Induction of apoptosis in human A549 cells assessed as PARP cleavage at 1 to 10 uM after 24 hrs by Western blot analysis; format: functional, cell-based; procedure, shortened: as §6
[17] = tested on: NCI-H1975; assay: Induction of apoptosis in human NCI-H1975 cells assessed as decrease in pro-caspase-9 protein expression at 1 to 2.5 uM after 24 hrs by Western blot analysis; format: functional, cell-based; procedure, shortened: as §6
[18] = tested on: NCI-H1975; assay: Induction of apoptosis in human NCI-H1975 cells assessed as decrease in pro-caspase-8 protein expression at 1 to 2.5 uM after 24 hrs by Western blot analysis; format: functional, cell-based; procedure, shortened: as §6
[19] = tested on: NCI-H1975; assay: Induction of apoptosis in human NCI-H1975 cells assessed as PARP cleavage at 1 to 2.5 uM after 24 hrs by Western blot analysis; format: functional, cell-based; procedure, shortened: as §6
[20] = tested on: A549; assay: Induction of apoptosis in human A549 cells at 2.5 to 10 uM after 24 hrs by annexin V/propidium iodide staining-based flow cytometric analysis; format: functional, cell-based
Procedure, shortened: (§7)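 H1975 or A549 cells treated 24 h at various concentrations; apoptosis scored by annexin V/propidium iodide staining and flow cytometry.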

[21] = tested on: NCI-H1975; assay: Induction of apoptosis in human NCI-H1975 cells at 0.5 to 2.5 uM after 24 hrs by annexin V/propidium iodide staining-based flow cytometric analysis; format: functional, cell-based; procedure, shortened: as §7
[22] = Cytotoxicity against human 95-D cells assessed as growth inhibition after 48 hrs by MTT assay; format: functional, cell-based; procedure, shortened: as §1
[23] = Cytotoxicity against human L78 cells assessed as growth inhibition after 48 hrs by MTT assay; format: functional, cell-based; conditions: L78, 48 h; procedure, shortened: as §1
[24] = Cytotoxicity against human GLC82 cells assessed as growth inhibition after 48 hrs by MTT assay; format: functional, cell-based; conditions: GLC82, 48 h; procedure, shortened: as §1
[25] = Cytotoxicity against human SPC-A1 cells assessed as growth inhibition after 48 hrs by MTT assay; format: functional, cell-based; conditions: SPCA1, 48 h; procedure, shortened: as §1
[26] = tested on: NCI-H460; assay: Cytotoxicity against human NCI-H460 cells assessed as growth inhibition after 48 hrs by MTT assay; format: functional, cell-based; conditions: NCI-H460, 48 h; procedure, shortened: as §1
[27] = tested on: A549; assay: Cytotoxicity against human A549 cells assessed as growth inhibition at 5 uM after 24 hrs by MTT assay in presence of PP2A inhibitor okadaic acid; format: functional, cell-based
Procedure, shortened: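 A549 cells pretreated 2 h with okadaic acid (25 nM), then 5 μM test agent for 24 h; viability by MTT.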

[28] = biological target: Protein CIP2A (Homo sapiens) (UniProt Q8TCG1); assay: Inhibition of CIP2A in human A549 cells assessed as induction of PP2A activity at 5 uM after 4 to 8 hrs by Western blot analysis; format: cell-based
Procedure, shortened: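 A549 cells exposed to 5 μM over a time course, lysed, and PP2A activity measured in the lysates.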

[29] = biological target: Protein CIP2A (Homo sapiens) (UniProt Q8TCG1); assay: Inhibition of CIP2A in human A549 cells assessed as downregulation of p-AKT protein expression at 1 to 10 uM after 24 hrs by Western blot analysis; format: cell-based
Procedure, shortened: (§8)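 H1975 or A549 cells incubated 24 h across a concentration series; whole-cell lysates immunoblotted for CIP2A, c-Myc, pAKT and total AKT.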

[30] = biological target: Protein CIP2A (Homo sapiens) (UniProt Q8TCG1); assay: Inhibition of CIP2A in human A549 cells assessed as downregulation of c-Myc protein expression at 1 to 10 uM after 24 hrs by Western blot analysis; format: cell-based; procedure, shortened: as §8
[31] = biological target: Protein CIP2A (Homo sapiens) (UniProt Q8TCG1); assay: Inhibition of CIP2A in human NCI-H1975 cells assessed as downregulation of p-AKT protein expression at 1 to 2.5 uM after 24 hrs by Western blot analysis; format: cell-based; procedure, shortened: as §8
[32] = biological target: Protein CIP2A (Homo sapiens) (UniProt Q8TCG1); assay: Inhibition of CIP2A in human NCI-H1975 cells assessed as downregulation of c-Myc protein expression at 1 to 2.5 uM after 24 hrs by Western blot analysis; format: cell-based; procedure, shortened: as §8
[33] = tested on: NCI-H1975; assay: Downregulation of CIP2A protein expression in human NCI-H1975 cells at 1 to 2 uM after 24 hrs by Western blot analysis; format: functional, cell-based; procedure, shortened: as §8
[34] = tested on: A549; assay: Downregulation of CIP2A protein expression in human A549 cells at 3.5 to 10 uM after 24 hrs by Western blot analysis; format: functional, cell-based; procedure, shortened: as §8
[35] = tested on: A549; assay: Downregulation of CIP2A protein expression in human A549 cells at 5 uM by Western blot analysis; format: functional, cell-based; conditions: TDE = time-dependent effect
Procedure, shortened: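 A549 cells treated with 5 μM over a time course; lysates immunoblotted for CIP2A.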

[36] = tested on: A549; assay: Downregulation of CIP2A mRNA expression in human A549 cells at 1 to 10 uM after 24 hrs by RT-PCR analysis; format: functional, cell-based
Procedure, shortened: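 CIP2A transcript measured by real-time quantitative RT-PCR after 24 h treatment.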

[37] = biological target: Protein CIP2A (Homo sapiens) (UniProt Q8TCG1); assay: Induction of CIP2A proteolysis in human A549 cells at 5 uM after 4 hrs in presence of protein synthesis inhibitor cycloheximide; format: cell-based
Procedure, shortened: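 A549 cells given 100 μg/mL cycloheximide with or without 5 μM test agent over a time course; whole-cell lysates probed for CIP2A.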

[38] = biological target: Protein CIP2A (Homo sapiens) (UniProt Q8TCG1); assay: Induction of FLAG-tagged CIP2A (unknown origin) proteolysis transfected in human A549 cells after 4 to 12 hrs; format: cell-based
Procedure, shortened: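 A549 cells transfected 24 h with Flag-CIP2A, then treated over a time course; whole-cell lysates probed with anti-Flag.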

In the case of `C=C1C(=O)[C@]23[C@H](O)[C@H]1CC[C@H]2[C@@]12CO[C@@]3(O)C[C@@H]1C(C)(C)CC[C@@H]2OC(C)=O` [RABDOCOETSIN B], the Activity [1] is reported as “Active”, the Activity [2] is reported as “Active” and the Activity [3] is reported as “Active”. It also gave an IC50 [4] of 14200 nM and an IC50 [5] of 10300 nM.
For `CCOC1c2c(ccc3c2OCO3)-c2ccc3cc4c(cc3c2N1C)OCO4` (stereo not given), the inhibition [6] was “Active”, the inhibition [7] was “Active” and the inhibition [8] was “Active”. For the same compound, the inhibition [9] was “Active”, the “growth inhibition (GI)” value [10] was “inactive” and the “growth inhibition (GI)” value [11] was “inactive”. For the same compound, the Activity [12] was “inactive”, the Activity [13] was “inactive” and the Activity [14] was “Active”. The Activity [15] was “Active”, the Activity [16] was “Active” and the Activity [17] was “Active”. For the same compound, the Activity [18] was “Active”, the Activity [19] was “Active” and the Activity [20] was “Active”. The Activity [21] was “Active”, the IC50 [22] was 2000 nM and the IC50 [23] was 1000 nM. The IC50 [24] was 1300 nM, the IC50 [25] was 1100 nM and the IC50 [26] was 1560 nM. For the same compound, the IC50 [4] was 2740 nM, the IC50 [5] was 1290 nM and the “growth inhibition (GI)” value [27] was “inactive”. For the same compound, the inhibition [28] was “Active”, the inhibition [29] was “Active” and the inhibition [30] was “Active”. The inhibition [31] was “Active”, the inhibition [32] was “Active” and the Activity [33] was “Active”. The Activity [34] was “Active”, the Activity [35] was “tde” and the Activity [36] was “Active”. For the same compound, the Activity [37] was “Active” and the Activity [38] was “Active”.
